From ChEMBL document CHEMBL4014261, “Design, Synthesis, and Antimicrobial Evaluation of a Novel Bone-Targeting Bisphosphonate-Ciprofloxacin Conjugate for the Treatment of Osteomyelitis Biofilms” (J Med Chem, 2017)
Values after ≈ are worked out from the molar mass of the structure shown. Active and inactive are the calls of the source. The calls are words filed in the database; no cut-off is given here.

Experiments:
Staphylococcus aureus [1] = assay: Antibacterial activity against methicillin-sensitive Staphylococcus aureus isolate 1 planktonic cells after 24 hrs by microdilution assay; assay type: functional; conditions: isolate 1, 24 h
How it was run: (§1)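 Planktonic cells at 1 × 10^5 CFU/mL were exposed to compound, and A580 was read at 0 h and after 24 h at 37 °C with shaking. Controls were medium plus microbes, with 1% (v/v) DMSO where the solvent was used. Relative cell number was calculated against the control. Results were confirmed by subculture in fresh medium (48 h, 37 °C) and plating. Conjugate concentrations were expressed as parent-antibiotic equivalents.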

Staphylococcus aureus [2] = assay: Antibacterial activity against methicillin-sensitive Staphylococcus aureus isolate 3 planktonic cells after 24 hrs by microdilution assay; assay type: functional; conditions: isolate 3, 24 h; how it was run: as §1
Staphylococcus aureus [3] = assay: Antibacterial activity against methicillin-sensitive Staphylococcus aureus isolate 4 planktonic cells after 24 hrs by microdilution assay; assay type: functional; conditions: isolate 4, 24 h; how it was run: as §1
Staphylococcus aureus [4] = assay: Antibacterial activity against methicillin-sensitive Staphylococcus aureus isolate 5 planktonic cells after 24 hrs by microdilution assay; assay type: functional; conditions: isolate 5, 24 h; how it was run: as §1
Staphylococcus aureus [5] = assay: Antibacterial activity against methicillin-sensitive Staphylococcus aureus ATCC 6538 planktonic cells after 24 hrs by microdilution assay; assay type: functional; conditions: ATCC 6538, 24 h; how it was run: as §1
Staphylococcus aureus [6] = assay: Antibacterial activity against methicillin-sensitive Staphylococcus aureus ATCC 6538 planktonic cells at pH 7.4 after 24 hrs by microdilution method; assay type: functional; conditions: ATCC 6538, 24 h
How it was run: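 Planktonic ATCC 6538 was tested by microdilution in medium adjusted to pH 5 or pH 7.4 with KOH or HCl, with pH checked by universal indicator. MIC50 was determined at each pH.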

Staphylococcus aureus [7] = assay: Bactericidal activity against methicillin-resistant Staphylococcus aureus MR4-CIPS planktonic cells assessed as reduction in bacterial growth at 7.8 ug/ml after 2 hrs by time kill assay; assay type: functional
How it was run: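 Time-kill per CLSI on planktonic cultures, set up as the microdilution assay: 1 × 10^5 CFU/mL, 37 °C with shaking. A580 is read at 0, 1, 2, 4, 8, 16 and 24 h, and growth is expressed relative to untreated medium + microbes control. Concentrations are parent-antibiotic equivalents.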

Staphylococcus aureus [8] = assay: Bactericidal activity against Staphylococcus aureus ATCC 6538 biofilm using polystyrene as substrate assessed as reduction in colony forming units after 24 hrs; assay type: functional
How it was run: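 Biofilms were started from a 1 McFarland suspension, allowed to adhere 4 h at 37 °C on HA discs or polystyrene well bottoms, then rinsed. They were exposed 24 h at 37 °C to TSB containing 0.24–125 mg/L compound. Cells were detached in 0.5% saponin by 1 min vortexing, serially diluted and plated on Columbia (S. aureus) or MacConkey (P. aeruginosa) agar, 37 °C, 24 h. Read-out was mean CFU/mm² ± SEM; HA area was measured by X-ray tomography.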

Pseudomonas aeruginosa = assay: Bactericidal activity against Pseudomonas aeruginosa ATCC 15442 biofilm using hydroxyapatite as substrate assessed as reduction in colony forming units at 50 ug/ml at pH 4.8 to 7.4 after 24 hrs; assay type: functional
Staphylococcus aureus [9] = assay: Antibiofilm activity against Staphylococcus aureus ATCC 6538 assessed as reduction in bacterial adherence to HA at 15.6 to 250 ug/ml pretreated with HA for 24 hrs followed by organism inoculation measured after 24 hrs; assay type: functional
How it was run: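 HA spherules (final 10 mg/mL) in TSB were preincubated 24 h at 37 °C with shaking with compound (final 0.12–250 mg/L), then pelleted and the supernatant discarded. They were inoculated with 1 mL S. aureus at 10^5 CFU/mL. A580 was read at 0 and 24 h (37 °C, shaking) against controls without spherules and spherules without compound; spherules were also plated for CFU.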

Staphylococcus aureus [10] = assay: Antibiofilm activity against Staphylococcus aureus ATCC 6538 assessed as CFU counts at 1 ug/mL pretreated with HA for 24 hrs followed by organism inoculation measured after 24 hrs (reference value: 4.5 x 10^10CFU); assay type: functional
How it was run: (§2)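 HA discs were soaked 24 h at 37 °C in 2 mL compound solution, with DMSO or phosphate-buffer controls, then rinsed 3× with sterile water. Discs were inoculated with 2 mL of 0.5 McFarland S. aureus ATCC 6538 for biofilm formation. Biofilm CFU were counted after 24 h growth.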

Staphylococcus aureus [11] = assay: Antibiofilm activity against Staphylococcus aureus ATCC 6538 assessed as CFU counts at 50 ug/mL pretreated with HA for 24 hrs followed by organism inoculation measured after 24 hrs (reference value: 4.5 x 10^10CFU); assay type: functional; how it was run: as §2
Staphylococcus aureus [12] = assay: Antibiofilm activity against Staphylococcus aureus ATCC 6538 assessed as CFU counts at 100 ug/mL pretreated with HA for 24 hrs followed by organism inoculation measured after 24 hrs (reference value: 4.5 x 10^10CFU); assay type: functional; how it was run: as §2
Staphylococcus aureus [13] = assay: Antibiofilm activity against Staphylococcus aureus ATCC 6538 assessed as CFU counts at 200 ug/mL pretreated with HA for 24 hrs followed by organism inoculation measured after 24 hrs (reference value: 4.5 x 10^10CFU); assay type: functional
Rattus norvegicus [14] = assay: Toxicity in jawbone peri-implant osteomyelitis Sprague-Dawley rat model infected with Aggregatibacter actinomycetemcomitans assessed as cutaneous injection-site reactions at 0.1 to 10 mg/kg, ip single dose measured after 1 week post pharmacotherapy; assay type: organism-based; conditions: in vivo, 168 h
How it was run: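 Rats bearing infected palatal implants received i.p. dosing in sterile saline. They were observed during therapy for cutaneous injection-site reactions, inflammation and gross tolerability issues, and were euthanized one week after pharmacotherapy.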

Rattus norvegicus [15] = assay: Toxicity in jawbone peri-implant osteomyelitis Sprague-Dawley rat model infected with Aggregatibacter actinomycetemcomitans assessed as signs of gross tolerability issue at 0.1 to 10 mg/kg, ip single dose measured after 1 week post pharmacotherapy; assay type: organism-based; conditions: in vivo, 168 h
How it was run: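 Rats carried two *Aa* (D7S-1) biofilm-coated miniature titanium implants (10^9 CFU) in the palatal bone, one on each side. Dosing began one week after surgery: a single intraperitoneal injection under anesthesia, in sterile physiological saline, with 2 rats per group. Injection-site reactions and gross tolerability were observed during therapy. Animals were euthanized one week after pharmacotherapy.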

[16] = system: Aggregatibacter actinomycetemcomitans; assay: Antibiofilm activity against Aggregatibacter actinomycetemcomitans infected in jawbone peri-implant osteomyelitis Sprague-Dawley rat model assessed as mean CFU count/gram at 10 mg/kg, ip single dose measured after 1 week post pharmacotherapy; assay type: functional, organism-based
How it was run: (§3)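 Rats carried two titanium implants each, preinoculated with A. actinomycetemcomitans D7S-1 biofilm (10^9 CFU), placed bilaterally in palatal bone. One week after surgery, randomized groups received i.p. doses in sterile saline; the negative control was endotoxin-free saline. One week after treatment, 1 cm² peri-implant tissue and bone were homogenized in 0.5% saponin, serially diluted 10-fold and spread-plated on modified TSB (37 °C, 5% CO2, 48 h). Read-out was CFU/g and mean log10 reduction; analysts were blinded.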

[17] = system: Aggregatibacter actinomycetemcomitans; assay: Antibiofilm activity against Aggregatibacter actinomycetemcomitans infected in jawbone peri-implant osteomyelitis Sprague-Dawley rat model assessed as mean CFU count/gram at 0.3 mg/kg, ip administered 3 times per week measured after 1 week post pharmacotherapy; assay type: functional, organism-based; how it was run: as §3
Staphylococcus aureus [18] = assay: Bactericidal activity against methicillin-susceptible Staphylococcus aureus ATCC 6538 planktonic cells assessed as reduction in bacterial growth at 15.6 ug/ml after 2 hrs by time kill assay
Staphylococcus aureus [19] = assay: Bactericidal activity against methicillin-susceptible Staphylococcus aureus ATCC 6538 planktonic cells assessed as reduction in bacterial growth at 15.6 ug/ml after 24 hrs by time kill assay; set-up: scale not given: the % may be the effect or the level left

O=C(O)c1cn(C2CC2)c2cc(N3CCN(C(=O)Oc4ccc(CC(P(=O)(O)O)P(=O)(O)O)cc4)CC3)c(F)cc2c1=O
MIC (Staphylococcus aureus [1]): 3.9 µg/mL (≈ 6.1 µM) | MIC (Staphylococcus aureus [2]): 0.49 µg/mL (≈ 0.766 µM) | MIC (Staphylococcus aureus [3]): 3.9 µg/mL (≈ 6.1 µM) | MIC (Staphylococcus aureus [4]): 1.9 µg/mL (≈ 2.97 µM) | MIC (Staphylococcus aureus [5]): 31.2 µg/mL (≈ 48.8 µM) | MIC50 (Staphylococcus aureus [6]): 15.6 µg/mL (≈ 24.4 µM) | MIC90 (Staphylococcus aureus [6]): 31.2 µg/mL (≈ 48.9 µM) | Activity (Staphylococcus aureus [7]): Active | MBIC50 (Staphylococcus aureus [8]): 15.6 to 31.2 µg/mL | Activity (Pseudomonas aeruginosa): Active | Activity (Staphylococcus aureus [9]): Active | Activity (Staphylococcus aureus [10]): 7.1 ×10¹⁰ CFU | Activity (Staphylococcus aureus [11]): Active | Activity (Staphylococcus aureus [12]): Active | Activity (Staphylococcus aureus [13]): Active | Activity (Rattus norvegicus [14]): Non-Toxic | Activity (Rattus norvegicus [15]): Non-Toxic | Activity [16]: Active | Activity [17]: Active | Activity (Staphylococcus aureus [18]): Active | Activity (Staphylococcus aureus [19]): 50%
